Test results as given in ChEMBL document CHEMBL1156148, “Isolation, structure and biological activities of platencin A(2)-A(4) from Streptomyces platensis” (Bioorg Med Chem, 2010).
Converted amounts (≈) assume the structure as drawn.

Experiments:
[1] = test system: Enterococcus faecalis; assay: Antibacterial activity against Enterococcus faecalis CL8516 after 20 hrs by NCCLS method; assay type: functional; details: CL8516, 20 h
Summary of the method: (§1)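 Twofold serial broth dilution in cation-adjusted Mueller Hinton broth per NCCLS guidelines. Inoculum 10^5 CFU/mL, incubated at 37 °C for 20 h with compound in growth medium. MIC taken as the lowest concentration preventing visible growth.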

[2] = test system: Staphylococcus aureus; assay: Antibacterial activity against Staphylococcus aureus Lin after 20 hrs by NCCLS method in presence of 50 % serum; assay type: functional
[3] = test system: Staphylococcus aureus; assay: Antibacterial activity against Staphylococcus aureus Smith after 20 hrs by NCCLS method; assay type: functional; summary of the method: as §1
[4] = test system: Staphylococcus aureus; assay: Antibacterial activity against Staphylococcus aureus expressing FabF antisense plasmid S1-1941 assessed as minimum concentration required to produce differential zone of clearance after 18 hrs by antisense two-plate differential sensitivity cellular assay relative to control; assay type: functional
Summary of the method: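 S. aureus RN450 carrying the fabF antisense plasmid S1–1941, plus a vector-only control strain, grown 18–20 h at 37 °C in LB with 34 µg/mL chloramphenicol. Seeded at 1:1000 of OD 3.0 into LB agar with 0.2% glucose and 15 µg/mL chloramphenicol; antisense plates also got 50 mM xylose. Samples added to agar wells, incubated 18 h at 37 °C, and zones measured. MDC was found by twofold serial dilution.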

[5] = Inhibition of Staphylococcus aureus FAS2 assessed as 2-[14C]malonyl-CoA incorporation after 90 mins by scintillation counting
Summary of the method: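 Partially purified S. aureus fatty-acid synthesis enzyme mix (1.26 µg) preincubated 20 min at room temperature with serially diluted compound. Buffer: 100 mM sodium phosphate pH 7.0, EDTA, NADPH, NADH, DTT, β-mercaptoethanol, 20 µM octanoyl-CoA (or lauroyl-CoA), 4% DMSO, 5 µM ACP. Started with 4 µM final [2-14C]malonyl-CoA, run 90 min at 37 °C, stopped with perchloric acid, and counted by scintillation on phospholipid-coated flash plates.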

[6] = test system: Bacillus subtilis; assay: Antibacterial activity against Bacillus subtilis MB964 after 20 hrs by NCCLS method; assay type: functional; details: MB964, 20 h; summary of the method: as §1
[7] = test system: Haemophilus influenzae; assay: Antibacterial activity against Haemophilus influenzae MSD2261 after 20 hrs by NCCLS method; assay type: functional; details: MSD2261, 20 h; summary of the method: as §1
[8] = test system: Escherichia coli; assay: Antibacterial activity against wild type Escherichia coli MB2884 after 20 hrs by NCCLS method; assay type: functional; details: MB2884, 20 h; summary of the method: as §1
[9] = test system: Escherichia coli; assay: Antibacterial activity against envelope disrupted Escherichia coli MB5746 after 20 hrs by NCCLS method; assay type: functional; details: MB5746, 20 h; summary of the method: as §1
[10] = test system: Candida albicans; assay: Antifungal activity against Candida albicans after 20 hrs by NCCLS method; assay type: functional; summary of the method: as §1
[11] = test system: HeLa; assay: Cytotoxicity against human HeLa cells by MTT assay; assay type: functional, cell-based

MIC [1] [µg/mL]	MIC [2] [µg/mL]	MIC [3] [µg/mL]	IC50 [5] [µg/mL]	MIC [6] [µg/mL]	MIC [7] [µg/mL]	MIC [8] [µg/mL]	MIC [9] [µg/mL]	MIC [10] [µg/mL]	SMILES	Activity [4] [µg/mL]	IC50 [11] [µM]
> 64	> 64	> 64	25.1 (≈ 56.6 µM)	> 64	> 64	> 64	32 (≈ 72.2 µM)	> 64	C[C@@]1(O)C[C@@]23C=CC(=O)[C@@](C)(CCC(=O)Nc4c(O)ccc(C(=O)O)c4O)[C@@H]2C[C@@H]1CC3 [PLATENCIN A4]	100	> 100
64 (≈ 145 µM)	> 64	16 (≈ 36.2 µM)	7.1 (≈ 16.1 µM)	64 (≈ 145 µM)	64 (≈ 145 µM)	> 64	16 (≈ 36.2 µM)	> 64	C=C1[C@H]2CC[C@@]3(C=CC(=O)[C@@](C)(CCC(=O)Nc4c(O)ccc(C(=O)O)c4O)[C@@H]3C2)[C@H]1O [PLATENCIN A3]	20	> 100

SMILES	MIC [1] [µg/mL]	MIC [2] [µg/mL]	MIC [3] [µg/mL]	IC50 [5] [µg/mL]	MIC [6] [µg/mL]	MIC [7] [µg/mL]	MIC [8] [µg/mL]	MIC [9] [µg/mL]	MIC [10] [µg/mL]	Activity [4] [µg/mL]	IC50 [11] [µM]
C=C1C[C@@]23C=CC(=O)[C@@](C)(CCC(=O)Nc4c(O)ccc(C(=O)O)c4O)[C@@H]2C[C@@H]1CC3 [PLATENCIN]	2 (≈ 4.7 µM)	8	0.5 (≈ 1.18 µM)	12 (≈ 28.2 µM)	1 (≈ 2.35 µM)	64 (≈ 150 µM)	> 64	2 (≈ 4.7 µM)	> 64	0.2	86
